One assay deals with pS6. Briefly: pS6 phosphoflow in live primary CLL cells after 24 h treatment. The note with it: for IC50: Homo sapiens, CLL cell, read-out: IC50 for decrease in pS6 (dMFI). Format: cell-based, human.
Another assay concerns primary CLL cells. The experiment in a line: Cell death. Format: cell-based, human. The settings on record: for IC50: Homo sapiens, CLL cell, read-out: IC50 for cell death; for primary CLL cells died: cleaved caspase-3.
Another assay relates to pNF-κB p65. The experiment in a line: pNF-κB p65 phosphoflow in live primary CLL cells after 24 h treatment. Format: cell-based, human. The note with it: for IC50: Homo sapiens, CLL cell, read-out: IC50 for decrease in pNF-κB p65 (dMFI).
The test system of another assay is Mcl-1. Briefly: Mcl-1 by flow cytometry in live primary CLL cells after 24 h treatment. Format: cell-based, human. The settings on record: for IC50: Homo sapiens, CLL cell, read-out: IC50 for lowering Mcl-1 (Mcl-1 dMFI). An outline of the steps: (§1)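 Primary CLL cells were thawed and resuspended at 8 × 10^6 cells/mL in high-glucose complete medium (2.5 g/L total glucose). They were plated at 2 × 10^6 per well on confluent OP9 stroma, rested overnight, then treated 24 h with test compound at 0.1% DMSO final. Staining: Fc block, viability dye, CD19/CD5, Foxp3-buffer fix/perm, then intracellular Bcl-2 BV421 or Mcl-1 AF647. Live CD5+CD19+ gate; dMFI = MFI minus FMO; n = 6 donors, 2 experiments pooled.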
On the technique in general: Flow cytometry measures light scatter and fluorescence of single cells or particles in a stream.

The test system of another assay is Bcl-2. Briefly: Bcl-2 by flow cytometry in live primary CLL cells after 24 h treatment. The note with it: for IC50: Homo sapiens, CLL cell, read-out: IC50 for lowering Bcl-2 (Bcl-2 dMFI). The format is cell-based, human. An outline of the steps:
as §1

Assay [1] deals with TRAF1. Briefly: TRAF1 by flow cytometry in live primary CLL cells on OP9 after 24 h treatment. The format is cell-based, human. The settings on record: for effect on TRAF1 expression: primary CLL cells, 24 h.
The test system of assay [2] is pERK. The experiment in a line: pERK phosphoflow in live primary CLL cells after 24 h treatment. Format: cell-based, human. The note with it: for IC50: Homo sapiens, CLL cell, read-out: IC50 for decrease in pERK (dMFI).
Assay [3] concerns TRAF1 in the CD40 signaling complex. Format: cell-based, human. The settings on record: BV6 5 μM. An outline of the steps:
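shCTL or shPKN1 RAJI cells (6 × 10^6) received cycloheximide 3 μg/ml for the indicated times, ± BV6 5 μM, and were lysed in 1% NP-40 with protease/phosphatase inhibitors. For IP1, Protein G magnetic beads were loaded with 0.5 μg anti-CD40 (10 min, RT), then incubated with lysate overnight at 4°C. Unbound material was re-precipitated with 0.5 μg anti-TRAF1 (IP2). Both IPs and lysates were western blotted for TRAF1.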

For assay [4], the system named is pERK. Briefly: pERK by flow cytometry in RAJI cells after 24 h inhibitor treatment. The format is cell-based, human.
Assay [5] relates to TRAF1. Format: cell-based, human. The note with it: 24 h; for IC50: Homo sapiens, Raji, read-out: IC50 for reducing TRAF1; for effect on TRAF1 levels: RAJI cells, 0.1 nM-10 μM. An outline of the steps:
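shCTL RAJI cells were seeded at 2 × 10^5 per well in RPMI 1640 with 10% FCS, 2-ME, glutamine, pen/strep and non-essential amino acids. Test compound was added at 0.1 nM–10 μM (0.1% DMSO final) for 24 h. Staining: Fc block, viability dye, Foxp3-buffer fixation/permeabilisation, rat anti-TRAF1 (clone 1F3) with goat anti-rat PE secondary. TRAF1 dMFI = MFI minus FMO background.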

A further assay concerns the target PRK1(h) (Homo sapiens, UniProt Q16512). The experiment in a line: Dose titration of selected inhibitors against PKN1 kinase activity in vitro. The format is biochemical.

For orientation: IC50 means the point on the concentration scale where inhibition reaches its midpoint.

Where two headings read alike, the source gives them in different places. *1 amine or outer side, *2 acyl side, *3 side chain or, on linkers, in order; H or OH if unused. Where a SMILES comes first, the peptide text is derived from it. Bridges are numbered along the chain shown (N, C = ends). Roman numbers before positions name the chains, in order. [ ]: non-standard residue; d: D form. Hexamethylenediamine = C(CCCN[*:2])CCN[*:1]; Dip = N[C@H](C(=O)O)C(c1ccccc1)c1ccccc1; Chg = N[C@H](C(=O)O)C1CCCCC1; NMeA = CN[C@@H](C)C(=O)O

PRK1(h), sequence (Q16512 whole entry): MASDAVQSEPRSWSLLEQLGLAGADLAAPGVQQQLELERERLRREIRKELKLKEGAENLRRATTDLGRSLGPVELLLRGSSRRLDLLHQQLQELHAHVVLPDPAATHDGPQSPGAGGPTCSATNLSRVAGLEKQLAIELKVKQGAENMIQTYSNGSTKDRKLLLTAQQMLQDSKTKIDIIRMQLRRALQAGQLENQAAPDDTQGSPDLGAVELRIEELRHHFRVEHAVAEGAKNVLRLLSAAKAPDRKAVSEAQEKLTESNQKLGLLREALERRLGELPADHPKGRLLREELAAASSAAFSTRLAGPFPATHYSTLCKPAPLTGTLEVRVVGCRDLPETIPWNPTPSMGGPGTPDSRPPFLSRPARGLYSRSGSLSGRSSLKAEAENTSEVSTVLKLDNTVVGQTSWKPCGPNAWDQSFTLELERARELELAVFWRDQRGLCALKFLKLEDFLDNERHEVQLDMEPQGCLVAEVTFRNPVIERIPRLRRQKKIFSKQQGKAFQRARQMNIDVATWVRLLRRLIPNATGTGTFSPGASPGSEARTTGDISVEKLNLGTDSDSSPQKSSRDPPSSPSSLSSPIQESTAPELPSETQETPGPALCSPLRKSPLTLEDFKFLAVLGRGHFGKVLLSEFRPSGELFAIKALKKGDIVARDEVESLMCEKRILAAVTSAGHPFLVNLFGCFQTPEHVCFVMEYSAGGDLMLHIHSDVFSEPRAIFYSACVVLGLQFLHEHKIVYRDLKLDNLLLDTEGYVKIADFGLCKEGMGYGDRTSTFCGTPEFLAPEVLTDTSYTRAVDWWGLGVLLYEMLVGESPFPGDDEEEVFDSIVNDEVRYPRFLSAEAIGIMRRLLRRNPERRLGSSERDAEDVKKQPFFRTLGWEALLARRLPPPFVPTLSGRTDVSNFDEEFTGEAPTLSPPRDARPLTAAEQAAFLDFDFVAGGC

As for `Clc1ccc(C2(c3ccc(-c4cn[nH]c4)cc3)CCNCC2)cc1` [AT7867], the “effect on pS6” value in the assay with pS6 (primary CLL cells) is on record as “slightly reduced”. In addition, in the assay with primary CLL cells (primary CLL cells, 24 h), the “effect on cell death” value is listed as “no effect”. Further, the “effect on levels of pNF-κB” value with pNF-κB p65 (primary CLL cells) is given as “did not affect”. In the assay with Mcl-1 (primary CLL cells), the “effect on Mcl-1 expression” value was “did not affect”. Besides, the “effect on Bcl-2 expression” value with Bcl-2 (primary CLL cells) was “did not affect”. Further, in the assay with TRAF1 [1], the “effect on TRAF1 expression” value is “no effect”. For the same molecule, in the assay on pERK [2] (primary CLL cells), the “effect on pERK” value is given as “slightly reduced”.
With `CN[C@@H](C)C(=O)N[C@H](C(=O)N1CCC[C@H]1C(=O)N[C@H](C(=O)NCCCCCCNC(=O)[C@@H](NC(=O)[C@@H]1CCCN1C(=O)[C@@H](NC(=O)[C@H](C)NC)C1CCCCC1)C(c1ccccc1)c1ccccc1)C(c1ccccc1)c1ccccc1)C1CCCCC1` [BV6] (I: H-[NMeA][Chg]P[Dip] / II: H-[NMeA][Chg]P[Dip]; linker I:C-II:C via Hexamethylenediamine), the “cytosolic pool of TRAF1 (IP2)” value in assay [3] (RAJI cells, cycloheximide) is “not sensitive”. For the same molecule, the “CD40 associated TRAF1 protein” value is recorded as “rescued” in assay [3] (shCTL RAJI cells (presence of PKN1), cycloheximide 6 h) and “partially rescued” in assay [3] (shPKN1 RAJI cells (absence of PKN1), cycloheximide).
Regarding `CC(=O)c1cnc2ccc(-c3cc(Cl)c(O)c(Cl)c3)nc2c1N[C@H]1CC[C@H](CN(C)C)CC1` [OTSSP167], the IC50 in the assay on pS6 was 310 nM; in the assay on primary CLL cells (24 h), 45.9 nM; with pNF-κB p65, 320 nM; in the assay on TRAF1 [5], 18 nM; with Mcl-1, 25.7 nM; with Bcl-2 it was 49.8 nM. For the same molecule, the IC50 in the assay with pERK [2] was determined as 1040 nM; against PRK1(h), 11 nM. In the assay on primary CLL cells (OTSSP167 with 1 nM venetoclax versus OTSSP167 alone), the “reduction of IC50 for cell death compared to treatment alone” value is given as 1.9 fold. Besides, in the assay on primary CLL cells (primary CLL cells, suboptimal concentration 50 nM), the cells survived treatment is recorded as 20–50%. Also, the “primary CLL cells died” value in the assay on primary CLL cells (suboptimal 10 nM alone, 24 h) is reported as less than 15%. Further, the pERK levels entry in the assay on pERK [4] was “decreased only at the highest levels”.
On to `CCCCNc1ncc2c(-c3ccc(CN4CCN(C)CC4)cc3)cn([C@H]3CC[C@H](O)CC3)c2n1` [UNC-2025], for which the “effect on TRAF1 levels” value with TRAF1 [5] is listed as “increased rather than decreased”.
As for `CC(C)c1cc(CNc2nc(Nc3cc(C4CC4)[nH]n3)cc(N3CCN(C)CC3)n2)on1` [XL-228], the half-inhibitory concentration (IC50) in the assay on pS6 came to 1440 nM; with pNF-κB p65 it was 2470 nM; in the assay with TRAF1 [5], 2300 nM; in the assay on Mcl-1 it was 2540 nM; in the assay with Bcl-2, 3520 nM; in the assay with pERK [2], 2230 nM. In addition, the cells survived treatment in the assay with primary CLL cells (primary CLL cells, suboptimal concentration 4 μM) is 20–50%.
For the molecule `CC1(COc2ccc3c(c2)ncn3-c2ccc3cccc(N4CCC(N)CC4)c3n2)COC1` [crenolanib, Crenolanib], the “effect on TRAF1 levels” value in the assay on TRAF1 [5] was “increased rather than decreased”.
In the case of `CC(C)NC[C@@H](C(=O)N1CCN(c2ncnc3c2[C@H](C)C[C@H]3O)CC1)c1ccc(Cl)cc1` [ipatasertib, Ipatasertib], the half-inhibitory concentration (IC50) in the assay with TRAF1 [5] is more than 10000 nM.
With `C[C@@H]1CCN(C(=O)CC#N)C[C@@H]1N(C)c1ncnc2[nH]ccc12` [tofacitinib], the “effect on TRAF1 levels” value in the assay with TRAF1 [5] was “minimal effects”.
Take `Cn1ncc(Cl)c1-c1cc(C(=O)N[C@H](CN)Cc2ccc(F)c(F)c2)oc1Cl` [uprosertib, Uprosertib]: the IC50 in the assay on TRAF1 [5] came out at 4900 nM.
Regarding `CC1(C)CCC(CN2CCN(c3ccc(C(=O)NS(=O)(=O)c4ccc(NCC5CCOCC5)c([N+](=O)[O-])c4)c(Oc4cnc5[nH]ccc5c4)c3)CC2)=C(c2ccc(Cl)cc2)C1` [venetoclax], the IC50 in the assay with primary CLL cells (24 h) amounted to 9.91 nM. For the same molecule, the “primary CLL cells died” value in the assay on primary CLL cells (suboptimal 1 nM alone, 24 h) is reported as less than 15%. Besides, in the assay with primary CLL cells (venetoclax with 10 nM OTSSP167 versus venetoclax alone), the “decrease of IC50 for cell death compared to treatment alone” value is listed as 5.8 fold. Besides, the “patients whose CLL cells were enriched for TRAF1hi cells after treatment” value in the assay on TRAF1 [1] (dose that resulted in approximately 50% death) is on record as 4 of 6. In the assay on TRAF1 [1], the “effect on TRAF1 expression” value is recorded as “lack of effect”.

These data come from paper PMC8475556 (Oncoimmunology, 2021).
